A selection: hits, their analogues and other compounds. The true share with any hit is near 2.4%.
Rpn11 block – Rpn11 (PSMD14) deubiquitinase inhibitors, primary screen, biochemical, fluorescence polarization, uHTS. 26S proteasome non-ATPase regulatory subunit 14 (Homo sapiens), O00487. human 26S proteasome, Ub4-pepOG fluorescence polarization; 20S core pre-blocked with epoxomicin. inhibition, % at 20 µM. hit rate 0.59% among 360,000. AID 588493, 2011;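 active = inhibition at 20 µM, scaled to each plate's controls, above about 33%, limit read from the data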
Rin1 Abl inh – inhibitors of Rin1-Abl protein binding, primary screen, biochemical, TR-FRET. Tyrosine-protein kinase ABL1 (Homo sapiens) + Ras and Rab interactor 1 (Homo sapiens), …. inhibition, % at 7.35 µM. hit rate 0.4% among 360,000; in the data active = inhibition above about 5%, passing the limit was not always enough
TPT1 inh – Candida albicans TPT1 enzyme inhibitors, primary screen, biochemical, fluorescence polarization; inhibition, % at 5 µM; recombinant caTPT1, FP RNA substrate dephosphorylation; tRNA 2'-phosphotransferase TPT1 (Candida albicans SC5314); hit rate 0.81% among 300,000;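 active = inhibition above the mean of all tested compounds plus 3 SD, set per screening campaign, cut at about 24% in these data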
CSN inh – inhibitors of CSN-mediated cullin deneddylation, primary screen, biochemical, fluorescence polarization, uHTS; Purified CSN, SCF-Nedd8-OG deneddylation; inhibition, % at 12.5 µM; hit rate 0.38% among 360,000;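 active = pattern-corrected inhibition above about 35%, with an unprinted fluorescence ratio check between 0.5 and 1.5, limit read from the data, passing the limit was not always enough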
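Schedule: reaction 90 min, room temperature / Assay system: HEK293T-derived human Csn5 enzyme / Input: Csn5 at 0.24 nM final / Measure: inhibition of Csn5 cleavage, % / Control set: substrate-only high control, full reaction low control / Technique: fluorescence polarization of the substrate / Buffer or medium: Tris/NaCl/DTT buffer, pH 7.5 / Reagent: SCFSkp2-Nedd8OG substrate at 10 nM final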
Neddyl block – inhibitors of cullin neddylation, primary screen, biochemical, TR-FRET, uHTS, NAE and Ubc12; NEDD8-conjugating enzyme Ubc12 (Homo sapiens) + NEDD8-activating enzyme E1 regulatory …; inhibition, % at 25 µM; hit rate 0.58% among 360,000; in the data active = inhibition above about 36%
HNF4A DNA FP – change in binding of human HNF4A to DNA, primary screen, biochemical, fluorescence polarization, FITC-DNA. Hepatocyte nuclear factor 4-alpha (Homo sapiens), P41235. 1 h. activity change, % at 10 µM. hit rate 0.3% among 360,000. AID 1224865, 2016; in the data active = activity change above about 30%, passing the limit was not always enough
TPT1 inh confirm – Candida albicans TPT1 inhibitors, confirmation, biochemical, fluorescence polarization, triplicate; shares compounds with TPT1 inh; recombinant caTPT1, RNase T1 coupled; inhibition, % at 5 µM; hit rate 74% among 2,400;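 active = inhibition above the primary screen limit, the mean inhibition of all tested compounds plus 3 SD, cut at about 25% in these data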
RNase T1 inh – RNase T1 inhibitors, counter-screen for TPT1 inhibitor project, biochemical, fluorescence polarization. shares compounds with TPT1 inh. RNase T1 cleavage, 1536-well. inhibition, % at 5 µM. hit rate 83% among 2,400. AID 2153, 2009;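 active = inhibition above the solvent-only control well mean plus 3 SD, limit set per screening run, cut at about 23% in these data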;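 also: inhibitors block cleavage so intact labeled substrate keeps polarization high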
Target sequence (P00651 whole entry, looked up): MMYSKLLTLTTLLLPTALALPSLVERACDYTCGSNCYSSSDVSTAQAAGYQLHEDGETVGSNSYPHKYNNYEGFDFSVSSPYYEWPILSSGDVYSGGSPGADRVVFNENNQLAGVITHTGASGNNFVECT
Rpn11 confirm – Rpn11 (PSMD14) deubiquitinase inhibitors, confirmation, biochemical, fluorescence polarization, single concentration; hit rate 29% among 1,900; inhibition, % at 20 µM; shares compounds with Rpn11 block; AID 602318, 2012; purified human 26S proteasome, Ub4-pepOG fluorescence polarization; proteasome pretreated with epoxomicin
MMP-2 counter-1 – MMP-2 enzyme inhibition, confirmation, counter-screen for RPN11 inhibitor project, biochemical, fluorescence, single concentration | inhibition, % at 20 µM | shares compounds with Rpn11 block | hit rate 4% among 1,900 | recombinant MMP-2, FRET peptide cleavage fluorescence;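 also: human MMP-2 activated beforehand with APMA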
Thrombin FP – bovine thrombin protease inhibition, confirmation, counter-screen for Rpn11 inhibitor project, biochemical, fluorescence polarization, single concentration; inhibition, % at 20 µM; shares compounds with Rpn11 block; AID 602333, 2012; hit rate 13% among 1,900; bovine thrombin cleavage of Ub4-pepOG;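 active = mean inhibition at least 40% at 20 µM, or signal 3 deviations below plate average, so some actives read negative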
Target sequence (P00735 whole entry, looked up): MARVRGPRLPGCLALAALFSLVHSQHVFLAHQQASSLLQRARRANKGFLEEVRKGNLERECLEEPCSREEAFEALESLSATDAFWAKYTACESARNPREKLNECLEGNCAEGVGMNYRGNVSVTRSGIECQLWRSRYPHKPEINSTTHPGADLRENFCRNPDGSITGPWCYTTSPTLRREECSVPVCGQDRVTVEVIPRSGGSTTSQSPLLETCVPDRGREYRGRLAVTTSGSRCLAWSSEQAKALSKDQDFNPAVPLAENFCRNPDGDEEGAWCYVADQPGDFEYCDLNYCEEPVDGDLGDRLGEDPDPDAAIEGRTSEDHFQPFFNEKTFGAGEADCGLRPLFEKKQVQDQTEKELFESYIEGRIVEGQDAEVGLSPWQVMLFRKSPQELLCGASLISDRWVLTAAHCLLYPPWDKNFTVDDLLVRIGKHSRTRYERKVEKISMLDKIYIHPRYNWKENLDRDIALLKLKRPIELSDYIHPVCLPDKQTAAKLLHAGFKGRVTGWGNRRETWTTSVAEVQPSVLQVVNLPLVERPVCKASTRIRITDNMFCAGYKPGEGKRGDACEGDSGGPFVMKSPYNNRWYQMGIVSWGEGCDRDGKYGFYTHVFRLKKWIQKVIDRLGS
Rin1-Abl confirm – Rin1-Abl binding inhibitor retest, confirmation, biochemical, TR-FRET. shares compounds with Rin1 Abl inh. purified proteins. inhibition, % at 7.35 µM. hit rate 49% among 1,300; in the data active = inhibition above about 6.5%
GFP quencher – GFP fluorescence inhibitors and quenchers, artefact control for Rin1-Abl interaction inhibitor project, biochemical. shares compounds with Rin1 Abl inh. inhibition, % at 6.75 µM. inhibitors/quenchers counterscreen. hit rate 8.5% among 1,300; in the data active = inhibition above about 6.5%;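 also: ABL1-eGFP fusion protein alone without its partner RIN1-SBP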
Neddyl inh conf – blockade of NEDD8 conjugation to cullin – biochemical, TR-FRET, single concentration, confirmation | shares compounds with Neddyl block | TR-FRET cullin neddylation biochemical assay | calls only at 25 µM | hit rate 13% among 1,800;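 also: neddylation substrate is the cullin 1 ring ligase complex with SKP2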
CSN5 deneddyl – Csn5 deneddylation inhibitors, confirmation, biochemical, fluorescence polarization, single concentration, SCF-Nedd8OG substrate | hit rate 62% among 540 | Csn5 deneddylation of SCF-Nedd8OG, 90 min | inhibition, % at 16.6 µM | shares compounds with CSN inh; in the data active = inhibition above about 50%
MMP-2 counter-2 – MMP-2 protease inhibition counter-screen, confirmation, counter-screen for CSN deneddylation inhibitor project, biochemical, fluorescence, single concentration; hit rate 33% among 540; inhibition, % at 16.6 µM; shares compounds with CSN inh; recombinant MMP-2, FRET substrate fluorescence, 60 min;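 active = corrected plate-normalized z-score of 5 or more, or -5 or less, or inhibition of 15% or more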
Thrombin cntr – blocks bovine thrombin in a CSN deneddylation counter-screen | shares compounds with CSN inh | bovine thrombin cleavage of Ub4-pepOG, fluorescence polarization | inhibition, % at 16.6 µM | hit rate 49% among 540;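 active = inhibition at or above a set limit, with a fluorescence interference ratio between 0.5 and a set maximum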
Numbers stand for hits; n = inactive; x = not tested or not shown; + = active, no number. Rule as the data show it, unless noted: active = inhibition above about 40%; inactive = the rest.

SMILES | Rpn11 block | Rin1 Abl inh | TPT1 inh | CSN inh | Neddyl block | HNF4A DNA FP | TPT1 inh confirm | RNase T1 inh | Rpn11 confirm | MMP-2 counter-1 | Thrombin FP | others
COCCN1C[C@@H](CO)O[C@@H](n2cnc3c(NC4CC4)ncnc32)C1 | n | n | x | n | n | n | x | x | x | x | x
O=C(N/N=C/c1c(O)ccc2ccccc12)c1ccc(Br)o1 | n | n | 39 | 37 | x | n | 51 | 56 | x | x | x | CSN5 deneddyl=66;MMP-2 counter-2=n;Thrombin cntr=n
O=C(NC(Cc1ccccc1)C(=O)O)/C(=C\c1cccc([N+](=O)[O-])c1)NC(=O)c1ccco1 (configuration not stated) | n | n | n | n | n | n | x | x | x | x | x
O=C(CN1C(=O)NC2(CCCCCCC2)C1=O)NCc1ccc(Cl)cc1 | n | n | x | n | n | n | x | x | x | x | x
COc1ccccc1N1C(=N)S/C(=C\c2ccc(-c3ccccc3C(=O)O)o2)C1=O | 70 | n | 57 | 35 | n | n | 76 | 87 | 74 | n | 47 | CSN5 deneddyl=60;MMP-2 counter-2=n;Thrombin cntr=31
Nc1c(C(=O)N/N=C/c2cccnc2)oc2nc(-c3ccccc3)cc(-c3ccco3)c12 | 62.1 | n | 57.8 | n | 37.2 | n | 100.4 | 102.6 | n | n | + | Neddyl inh conf=n
COc1cc(N=Nc2cccc(S(N)(=O)=O)c2)c2ccccc2c1N | 92 | n | 89 | 46 | n | n | 44 | 54 | x | x | x | CSN5 deneddyl=82;MMP-2 counter-2=n;Thrombin cntr=26
Cc1ccc(/C=C2\C(=N)N3N=C(CC(=O)N4CCCCC4)SC3=NC2=O)cc1 | n | n | n | n | n | n | x | x | x | x | x
COc1cc(/C=C2\CC/C(=C\c3cc(OC)c(O)c(OC)c3)C2=O)cc(OC)c1O | 111.9 | 30.2 | 91.0 | n | n | n | 95.0 | 100.6 | 88.6 | n | 80.5 | Rin1-Abl confirm=34.4;GFP quencher=23.8
Oc1ccc(N=Nc2nc(-c3ccccc3)c(-c3ccccc3)[nH]2)cc1 | 55.2 | n | 31.0 | n | n | n | 42.4 | 55.2 | n | n | n
CCc1cc2c3c(c(=O)oc2cc1O)CCCC3 | n | n | n | n | x | n | x | x | x | x | x
Cc1cccc(-n2c(N)c(-c3nc4ccccc4n3C)c3nc4ccccc4nc32)c1 | n | 12.4 | 26.0 | n | x | n | 25.0 | 36.1 | x | x | x | Rin1-Abl confirm=n;GFP quencher=n
COCCN=c1scc(-c2ccco2)n1/N=C/c1ccc(O)c(O)c1O | n | 20.0 | 51.9 | n | n | n | 60.0 | 70.5 | x | x | x | Rin1-Abl confirm=13.4;GFP quencher=11.2
CCC1C/C(=C\c2cc(OC)c(OC)cc2OC)C(=O)/C(=C/c2cc(OC)c(OC)cc2OC)C1 (configuration not stated) | 102 | n | 64 | 35 | n | 71 | 88 | 97 | x | x | x | CSN5 deneddyl=64;MMP-2 counter-2=n;Thrombin cntr=48
CC(=O)c1ccc(NC(=O)CCc2nc3sc4c(c3c(=O)[nH]2)CCCC4)cc1 | n | n | n | n | n | n | x | x | x | x | x
COc1ccc(C(=O)c2[nH]c(N)c(C(=O)NCCc3c[nH]c4ccccc34)c2-c2c(F)cccc2Cl)cc1 | x | x | x | n | n | n | x | x | x | x | x
Cc1ccc(S(=O)(=O)Nc2ccccc2N2CCCCC2)cc1 | n | n | x | n | n | n | x | x | x | x | x
Cc1noc(C)c1S(=O)(=O)N(C)C[C@H]1Oc2ccc(NC(=O)Cc3ccccc3)cc2C(=O)N([C@H](C)CO)C[C@@H]1C | n | n | x | n | n | n | x | x | x | x | x
O=C(O)CCCN1C(=O)/C(=C/c2ccc(-c3nc4ccccc4s3)o2)SC1=S | 185 | n | 48 | 122 | n | 51 | 95 | 103 | 44 | n | n | MMP-2 counter-2=n;Thrombin cntr=n
CCS(=O)(=O)c1nn2c(N)c(/C=C3/C=CC(=O)C(OC)=C3)c(=O)nc2s1 | x | n | 35 | 44 | n | n | 86 | 92 | x | x | x | CSN5 deneddyl=55;MMP-2 counter-2=n;Thrombin cntr=52
Cc1nnc(-c2ccccc2)c(=O)n1/N=C/c1c(O)ccc2ccccc12 | x | n | 159 | 50 | n | n | 79 | 84 | x | x | x | CSN5 deneddyl=109;MMP-2 counter-2=n;Thrombin cntr=30
Cc1c(O)ccc(/C(Cc2ccc3ccccc3n2)=N\O)c1O | n | n | n | n | n | n | x | x | x | x | x
COc1cc(/C=C2\SC(=S)N(NC(=O)c3ccccc3O)C2=O)ccc1O | x | n | 31 | 50 | n | 41 | 34 | 47 | x | x | x | CSN5 deneddyl=58;MMP-2 counter-2=n;Thrombin cntr=63
COc1ccc2oc(=O)c(C(=O)NCc3ccc4c(c3)OCO4)cc2c1 | n | n | n | n | n | n | x | x | x | x | x
S=c1[nH]nc(-c2cc(-c3ccccc3)n[nH]2)n1/N=C/c1ccc(Cl)cc1 | n | n | n | n | n | n | x | x | x | x | x

Screens from PubChem.
